From ChEMBL document CHEMBL4145530, “Design, synthesis and pharmacological evaluation of N-benzyl-piperidinyl-aryl-acylhydrazone derivatives as donepezil hybrids: Discovery of novel multi-target anti-alzheimer prototype drug candidates” (Eur J Med Chem, 2018)
The source made the active and inactive calls. The calls are words filed in the database; no cut-off is given here.

Experiments:
Mus musculus [1] = test: (§1) Anti-inflammatory activity in C57Bl/6 mouse model of amyloid beta (1 to 42) oligomer-induced neuroinflammation assessed as inhibition of neurodegeneration in CA1 region of ipsilateral hippocampus at 100 mg/kg, ip pretreated for 1.5 hrs followed by amyloid beta (1 to 42) oligomer addition and measured after 7 days by Fluoro-Jade C staining based fluorescence microscopic assay; type: functional, organism-based
Method in brief: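 C57Bl/6 male mice were dosed i.p. at 100 mg/kg 1.5 h before stereotactic right intrahippocampal Aβ1-42 oligomer injection (400 pmol/0.5 µL), with PBS as control. After 7 days, hippocampal sections were stained with Fluoro-Jade C (0.0001%) after NaOH/ethanol and permanganate steps. Five CA1 images per hippocampus were imaged under fluorescence and pixel intensity quantified, n=10.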

HepG2 [2] = test: Genotoxicity in human HepG2 cells assessed as induction of DNA damage by measuring comet tail moment at 20 to 40 uM by alkaline comet assay; type: toxicity, cell-based; settings: hepg2, 40 µM
Method in brief: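 HepG2 cells were exposed 6 h to 20 or 40 µM, then trypsinised; viability was checked by trypan blue. Cells were embedded in low-melting agarose and lysed at 4 °C, pH 10, for 24 h. DNA was unwound 20 min in pH 13 buffer, then electrophoresed 25 V/300 mA for 25 min, neutralised and stained with SYBR Green. Tail moment was scored on 50 nuclei per slide in triplicate slides; 3 independent experiments. Doxorubicin and UV light served as positive controls.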

Mus musculus [3] = test: Inhibition of serum COX2 level in Swiss mouse model of carragenan-induced paw edema at 100 mM/kg, po pretreated for 1 hr followed by carrageenan treatment measured after 3 hrs by ELISA; type: functional
Method in brief: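 Swiss mice (n=8) received compound (100 mM/kg) or vehicle orally 1 h before intraplantar carrageenan; indomethacin was the positive control. Three hours later, blood was drawn from the heart under chloral hydrate anaesthesia and serum was collected. COX-1 and COX-2 protein was measured by sandwich ELISA read at 450 nm and expressed as percent COX level.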

Mus musculus [4] = test: as §1, with “microgliosis” for “neurodegeneration”, “Iba-1” for “Fluoro-Jade C”, “based” for “based fluorescence microscopic”; type: functional, organism-based
Method in brief: (§2)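 Male C57Bl/6 mice (25–30 g) got 100 mg/kg i.p. or vehicle 1.5 h before a unilateral right-hippocampal injection of Aβ1-42 oligomers (400 pmol/0.5 µL) or PBS. The oligomers were made by diluting the DMSO stock into PBS at 40 µM and holding at 4 °C for 48 h. After 7 days, brain sections were stained for Iba-1 (antigen retrieval, fluorescent secondary) and five CA1 images per hippocampus were taken; pixel density was read, n=10.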

THP-1 = test: Anti-inflammatory activity in human THP1 cells assessed as inhibition of LPS-induced IL-1beta production at 10 uM after 24 hrs by ELISA relative to control; type: functional; settings: THP-1, 24 h
Method in brief: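 Human monocytic THP-1 cells (5×10^5 cells/mL) were given LPS 1 µg/mL with or without compound at 10 µM for 24 h. Cells were spun out at 500 × g and the medium kept at −80 °C. Secreted IL-1β and TNFα were measured with high-sensitivity ELISA. Three independent experiments.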

SH-SY5Y = test: cells; type: ADME, cell-based; settings: Homo sapiens, 24 h
[5] = Selectivity ratio of IC50 for equine serum BuChE to IC50 for electric eel AChE
Method in brief: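 Ellman kinetic assay with Electrophorus electricus AChE (acetylthiocholine) and equine serum BuChE (butyrylthiocholine iodide), […]. Enzyme was preincubated 10 min with DTNB and compound in 0.1 M sodium phosphate, pH 7.4 (final DMSO <0.2%), before substrate was added. A412 was read every 12 s for 5 min at rt to give maximum velocity. IC50 is the geometric mean of 2–3 curves, each 6 concentrations in triplicate. Selectivity is IC50 BuChE/IC50 AChE.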

[6] = target: T1, Prostaglandin G/H synthase 1 (Ovis aries) (UniProt P05979); test: Inhibition of ovine COX1 at 10 uM using arachidonic acid as substrate preincubated for 120 mins followed by substrate addition measured for 5 secs by chemiluminescence assay relative to control
T1 sequence (whole entry): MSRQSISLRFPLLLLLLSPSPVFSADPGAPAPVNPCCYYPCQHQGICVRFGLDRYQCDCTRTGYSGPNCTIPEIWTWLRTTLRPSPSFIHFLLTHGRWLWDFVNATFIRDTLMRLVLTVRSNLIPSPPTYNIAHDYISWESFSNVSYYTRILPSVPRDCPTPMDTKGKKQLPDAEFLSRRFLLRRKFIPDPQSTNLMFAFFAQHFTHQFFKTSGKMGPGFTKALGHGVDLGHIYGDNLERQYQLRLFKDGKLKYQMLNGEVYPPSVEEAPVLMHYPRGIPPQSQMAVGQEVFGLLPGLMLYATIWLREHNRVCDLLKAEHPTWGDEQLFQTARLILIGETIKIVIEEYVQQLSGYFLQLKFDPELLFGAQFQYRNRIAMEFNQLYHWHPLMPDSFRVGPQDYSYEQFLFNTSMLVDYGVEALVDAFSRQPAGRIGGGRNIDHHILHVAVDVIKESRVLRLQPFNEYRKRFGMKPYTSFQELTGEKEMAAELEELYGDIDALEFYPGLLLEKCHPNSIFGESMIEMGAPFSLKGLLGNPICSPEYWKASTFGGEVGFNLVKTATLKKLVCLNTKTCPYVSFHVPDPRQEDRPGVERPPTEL
Method in brief: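 COX-1 or COX-2 with heme was preincubated 120 min with compound (10 µM) in assay buffer. Arachidonic acid and a chemiluminescent substrate were then added at room temperature and peroxidative activity was read for 5 s; ibuprofen was the reference. Selectivity index was taken as the ratio of maximum COX-2 inhibition to COX-1 inhibition. Two independent experiments.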

PBMC = test: cells; type: ADME, cell-based; settings: Homo sapiens, 6 h
Acetylcholinesterase = Acetylcholinesterase (Electrophorus electricus, UniProt O42275); test: Non-competitive inhibition of electric eel AChE using acetylthiocholine iodide as substrate preincubated for 10 mins followed by substrate addition by Ellman's method
Method in brief: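 Substrate-competition kinetics with E. electricus AChE by Ellman's method: 10 min enzyme–DTNB–compound preincubation in 0.1 M phosphate, pH 7.4, then acetylthiocholine; A412 was read every 12 s for 5 min at rt. Three independent data sets, each in triplicate, were averaged and fitted to a simple noncompetitive model. That model was compared with mixed linear inhibition by AICc probability ratio.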

HepG2 [7] = test: cells; type: ADME, cell-based; settings: Homo sapiens, HepG2, 6 h
[8] = target: Acetylcholinesterase (Electrophorus electricus) (UniProt O42275); test: Inhibition of electric eel AChE at 100 uM using acetylthiocholine iodide as substrate preincubated for 10 mins followed by substrate addition by Ellman's method relative to control
Mus musculus [9] = test: Proinflammatory activity in C57Bl/6 mouse model of amyloid beta (1 to 42) oligomer-induced neuroinflammation assessed as induction of microgliosis in CA1 region of contralateral hippocampus at 100 mg/kg, ip pretreated for 1.5 hrs followed by amyloid beta (1 to 42) oligomer addition and measured after 7 days by Iba-1 staining based assay; type: organism-based; settings: in vivo, 168 h; method in brief: as §2
[10] = Cytotoxicity against human HepG2 cells assessed as cell viability at 20 to 40 uM after 6 hrs by trypan blue exclusion assay relative to control; type: cell-based; settings: read-out: Activity

Acetylcholinesterase, sequence (O42275 whole entry): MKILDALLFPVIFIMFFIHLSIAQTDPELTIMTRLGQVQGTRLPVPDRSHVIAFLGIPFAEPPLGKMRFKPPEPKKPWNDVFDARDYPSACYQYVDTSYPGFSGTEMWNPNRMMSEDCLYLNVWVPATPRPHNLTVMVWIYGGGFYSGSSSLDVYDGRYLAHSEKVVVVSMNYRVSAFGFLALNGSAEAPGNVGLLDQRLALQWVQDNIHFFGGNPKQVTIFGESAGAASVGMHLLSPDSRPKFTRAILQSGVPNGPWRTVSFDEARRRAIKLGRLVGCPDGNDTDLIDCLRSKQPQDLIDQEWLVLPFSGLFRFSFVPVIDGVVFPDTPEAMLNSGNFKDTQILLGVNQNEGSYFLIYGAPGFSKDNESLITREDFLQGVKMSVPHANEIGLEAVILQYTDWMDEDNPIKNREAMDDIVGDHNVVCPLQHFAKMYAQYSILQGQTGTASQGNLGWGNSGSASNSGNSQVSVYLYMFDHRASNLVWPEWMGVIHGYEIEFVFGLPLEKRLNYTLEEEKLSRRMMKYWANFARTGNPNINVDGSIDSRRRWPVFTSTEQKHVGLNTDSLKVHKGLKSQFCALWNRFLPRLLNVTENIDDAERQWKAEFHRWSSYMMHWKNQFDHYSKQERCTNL
Acetylcholinesterase (Electrophorus electricus), sequence (O42275 24-633 limits assumed): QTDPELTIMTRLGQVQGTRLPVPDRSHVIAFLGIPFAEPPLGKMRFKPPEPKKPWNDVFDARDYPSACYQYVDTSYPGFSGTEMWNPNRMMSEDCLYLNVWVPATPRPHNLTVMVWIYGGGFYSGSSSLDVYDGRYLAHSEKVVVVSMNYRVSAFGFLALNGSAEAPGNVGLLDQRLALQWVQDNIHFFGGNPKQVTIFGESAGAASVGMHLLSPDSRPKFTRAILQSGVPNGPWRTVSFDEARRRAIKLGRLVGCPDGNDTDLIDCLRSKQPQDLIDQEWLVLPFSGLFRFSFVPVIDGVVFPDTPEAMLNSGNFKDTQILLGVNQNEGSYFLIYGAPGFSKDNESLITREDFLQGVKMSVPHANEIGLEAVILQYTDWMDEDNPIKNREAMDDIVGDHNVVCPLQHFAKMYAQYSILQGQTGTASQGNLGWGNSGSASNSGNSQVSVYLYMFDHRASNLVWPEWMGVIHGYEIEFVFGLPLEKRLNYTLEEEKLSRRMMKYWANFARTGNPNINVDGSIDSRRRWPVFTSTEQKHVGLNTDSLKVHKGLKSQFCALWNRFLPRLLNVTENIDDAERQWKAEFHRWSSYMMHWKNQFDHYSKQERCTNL

Structure (SMILES) | inhibition (Mus musculus [1]) | Activity (HepG2 [2]) | inhibition (INH) (Mus musculus [3]) [%] | inhibition (Mus musculus [4]) | inhibition at 10 µM (THP-1) [%] | IC50 (SH-SY5Y) [µM] | Ratio IC50 [5] | inhibition [6] [%] | IC50 (PBMC) [µM] | Ki (Acetylcholinesterase) [µM] | IC50 (HepG2 [7]) [µM] | inhibition [8] [%] | Activity (Mus musculus [9]) | viability at 6 h, 40 µM [10] [%]
O=C(N/N=C/c1ccc(F)cc1)c1ccc(CN2CCCC(O)C2)cc1 (stereo not drawn) | inactive | Non-Toxic | 25 | Active | 31 | > 80 | 4.5 | 64 | > 100 | 13.4 | > 80 | > 60 | Non-Toxic | > 90
O=C(N/N=C/c1ccc(Cl)cc1)c1ccc(CN2CCCC(O)C2)cc1 (stereo not drawn) | Active | Non-Toxic | 42 | Active | 29 | > 80 | 1.9 | 51 | > 100 | 7.76 | > 80 | > 60 | Non-Toxic | > 90
